Source: ChEMBL document CHEMBL4041534, “Treatment of Sepsis Pathogenesis with High Mobility Group Box Protein 1-Regulating Anti-inflammatory Agents” (J Med Chem, 2017)
Activity calls are given as the source filed them. No cut-off for these calls is given here.

Experiments:
[1] = target: T1, High mobility group protein B1 (Mus musculus) (UniProt P63158); assay: Inhibition of HMGB1 translocation from nucleus to cytosol in LPS-stimulated mouse RAW264.7 cells assessed as inhibition of NO release at 10 uM measured after 24 hrs by Griess assay relative to control
T1 sequence (whole entry): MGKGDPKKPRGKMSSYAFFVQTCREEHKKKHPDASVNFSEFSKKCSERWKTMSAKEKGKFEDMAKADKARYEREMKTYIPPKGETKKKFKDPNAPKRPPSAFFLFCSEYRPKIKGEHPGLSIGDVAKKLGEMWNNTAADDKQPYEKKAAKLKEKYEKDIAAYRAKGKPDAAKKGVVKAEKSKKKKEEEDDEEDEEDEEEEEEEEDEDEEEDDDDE
How it was run: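 Raw264.7 cells, seeded 1 day earlier, were moved to serum-free DMEM and exposed to 100 ng/mL LPS with 10 μM compound for 24 h. Supernatant NO was measured with Griess reagent (sulfanilamide/N-(1-naphthyl)ethylenediamine/phosphoric acid) at room temperature, absorbance 548 nm. Inhibition was set against LPS+DMSO wells, blank-corrected, with four control wells. At least three independent experiments.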

[2] = Cytotoxicity against mouse RAW264.7 cells assessed as cell viability at 10 uM in presence of LPS measured after 24 hrs by WST assay relative to control; format: cell-based; settings: read-out: Activity
How it was run: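 Raw264.7 cells, seeded 1 day earlier, were washed into serum-free DMEM and given 100 ng/mL LPS plus compound (10 μM) for 24 h. After the supernatant was removed, wells were refilled with 10% FBS DMEM and WST reagent was added for 20 min at 37 °C. Absorbance was read at 450 nm, and viability is relative to vehicle. At least three independent experiments.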

RAW264.7 = assay: Cytotoxicity against mouse RAW264.7 cells assessed as reduction in cell viability at >10 uM in presence of LPS measured after 24 hrs by WST assay; format: cell-based; settings: raw264.7, 24 h
[3] = target: T1, High mobility group protein B1 (Mus musculus); assay: Inhibition of HMGB1 translocation from nucleus to cytosol in LPS-stimulated mouse RAW264.7 cells assessed as inhibition of TNF-alpha production at 10 uM measured after 4 hrs by ELISA relative to control
How it was run: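 Raw264.7 cells in serum-free DMEM were treated with 100 ng/mL LPS and 10 μM compound (final). After 4 h, medium was diluted in 1% BSA/PBS and secreted TNF-α was quantified by ELISA against a standard curve of TNF-α protein. Inhibition is relative to control. At least three independent experiments.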

[4] = target: T1, High mobility group protein B1 (Mus musculus); assay: Inhibition of HMGB1 nuclear translocation in LPS-stimulated mouse RAW264.7 cells at 20 uM pretreated for 1 hr followed by LPS-induction measured after 2 hrs by Hoechst 33342/TRITC staining based immunofluorescence microscopic method
How it was run: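 Raw264.7 cells on chambered coverglass were pretreated with 20 μM compound for 1 h, then given 500 ng/mL LPS for 2 h. Cells were fixed in 4% paraformaldehyde, permeabilized with methanol at −20 °C, blocked with 2% BSA, and stained with anti-HMGB1 plus TRITC secondary and Hoechst 33342. Imaged by deconvolution fluorescence microscopy. At least three independent experiments.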

[5] = target: T1, High mobility group protein B1 (Mus musculus); assay: Inhibition of HMGB1 nuclear translocation in LPS-stimulated mouse RAW264.7 cells assessed as inhibition of IL-6 production at 10 uM pretreated for 1 hr followed by LPS-induction by Western blot analysis
How it was run: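 Raw264.7 cells were pretreated with 10 μM compound for 1 h, then given 100 ng/mL LPS. IL-6 released into the culture medium was detected by Western blot with ECL chemiluminescence, DMSO as control. At least three independent experiments.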

| SMILES | inhibition [1] | viability at 24 h, 10 µM [2] [%] | other results |
| --- | --- | --- | --- |
| CC1(C)Oc2cc(O)ccc2C2C1=CCn1c(=O)n(-c3ccccc3I)c(=O)n12 (configuration not stated) | 48% | 109 | – |
| CNc1ccc2c(c1)OC(C)(C)C1=CCn3c(=O)n(-c4ccccc4)c(=O)n3C12 (configuration not stated) | 52% | – | – |
| CC1(C)Oc2cc(O)ccc2C2C1=CCn1c(=O)n(-c3ccc(C(F)(F)F)cc3)c(=O)n12 (configuration not stated) | 85% | 106 | Activity (RAW264.7): Toxic |
| COc1cccc(-n2c(=O)n3n(c2=O)C2C(=CC3)C(C)(C)Oc3cc(O)ccc32)c1 (configuration not stated) | 96% | 118 | inhibition [3]: 38% |
| CC1(C)Oc2cc(O)ccc2C2C1=CCn1c(=O)n(Cc3ccccc3)c(=O)n12 (configuration not stated) | 70% | 106 | – |
| CCCN1CCC2(CC1)Oc1cc(O)ccc1C1C2=CCn2c(=O)n(-c3ccccc3)c(=O)n21 (configuration not stated) | 47% | – | – |
| CC1(C)Oc2cc(O)ccc2C2C1=CCn1c(=O)n(-c3ccc4c(c3)OCO4)c(=O)n12 (configuration not stated) | 92% | 121 | inhibition [4]: Active; inhibition [3]: 46%; inhibition [5]: Active |
| CC1(C)Oc2cc(O)ccc2C2C1=CCn1c(=O)n(-c3ccc(F)cc3)c(=O)n12 (configuration not stated) | 87% | 109 | inhibition [3]: 44% |
| COc1cc2c(cc1OC)C1C(=CCn3c(=O)n(-c4ccccc4)c(=O)n31)C(C)(C)O2 (configuration not stated) | 44% | – | – |
| CC1(C)Oc2cc(F)ccc2C2C1=CCn1c(=O)n(-c3ccccc3)c(=O)n12 (configuration not stated) | 79% | – | – |
| COc1ccc(-n2c(=O)n3n(c2=O)C2C(=CC3)C(C)(C)Oc3cc(O)ccc32)cc1 (configuration not stated) | 89% | 127 | inhibition [3]: 44% |
| CCCCc1ccc(-n2c(=O)n3n(c2=O)C2C(=CC3)C(C)(C)Oc3cc(O)ccc32)cc1 (configuration not stated) | 99% | 50 | Activity (RAW264.7): Toxic |
| CC1(C)Oc2cc(O)ccc2C2C1=CCn1c(=O)n(C3CCCCC3)c(=O)n12 (configuration not stated) | 63% | 117 | – |
| CC(=O)N1CCC2(CC1)Oc1cc(O)ccc1C1C2=CCn2c(=O)n(-c3ccccc3)c(=O)n21 (configuration not stated) | 36% | – | – |
| COc1ccc2c(c1O)OC(C)(C)C1=CCn3c(=O)n(-c4ccccc4)c(=O)n3C12 (configuration not stated) | 26% | – | – |
| COc1ccccc1-n1c(=O)n2n(c1=O)C1C(=CC2)C(C)(C)Oc2cc(O)ccc21 (configuration not stated) | 66% | 115 | – |
| CC1(C)Oc2ccccc2C2C1=CCn1c(=O)n(-c3ccccc3)c(=O)n12 (configuration not stated) | 83% | – | – |
| COc1ccc2c(c1)OC(C)(C)C1=CCn3c(=O)n(-c4ccccc4)c(=O)n3C12 (configuration not stated) | 44% | – | – |
| CC1(C)Oc2cc(O)ccc2C2C1CCn1c(=O)n(-c3ccccc3)c(=O)n12 (configuration not stated) | inactive | – | – |
| CC1(C)Oc2cc(O)ccc2C2C1=CCn1c(=O)n(-c3ccc(C(C)(C)C)cc3)c(=O)n12 (configuration not stated) | 99% | 105 | Activity (RAW264.7): Toxic |
| COc1ccc2c(c1)C1C(=CCn3c(=O)n(-c4ccccc4)c(=O)n31)C(C)(C)O2 (configuration not stated) | 55% | – | – |
| CC1(C)Oc2cc(O)ccc2C2C1C=Cn1c(=O)n(-c3ccccc3)c(=O)n12 (configuration not stated) | inactive | – | – |
| Cc1ccc(-n2c(=O)n3n(c2=O)C2C(=CC3)C(C)(C)Oc3cc(O)ccc32)cc1 (configuration not stated) | 94% | 130 | inhibition [4]: Active; inhibition [3]: 45%; inhibition [5]: Active |
